Six molecules from ChEMBL document CHEMBL1153750, “ent-kaurane and ent-pimarane diterpenoids from Siegesbeckia pubescens” (J Nat Prod, 2010) can be followed below.

Holding throughout (type): functional, cell-based
The subject of assay [1] is HeLa. In words: Cytotoxicity against human HeLa cells after 44 hrs by MTT assay. The gist of the method: (§1)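 Exponential-phase cells seeded at 5 × 10⁴ per well and preincubated 24 h at 37 °C, 5% CO₂. Test agent added in triplicate at final 10, 50 and 100 μg/mL, incubated 44 h at 37 °C. MTT then added for 4 h at 37 °C, absorbance read at 490 nm. IC50 derived from percentage inhibition by linear regression.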

The subject of assay [2] is B16. In words: Cytotoxicity against mouse B16 cells after 44 hrs by MTT assay. An outline of the steps:
as §1

The nature of assay [3]: Cytotoxicity against rat HSC-T6 cells after 44 hrs by MTT assay. An outline of the steps:
as §1
Background: Tetrazolium dyes change colour on reduction, which living cells bring about.

Setting [4] is: Mus musculus, B16, 44 h, read-out: IC50.
[5] abbreviates: Rattus norvegicus, HSC-T6, 44 h, read-out: IC50.
[6] abbreviates: Homo sapiens, HeLa, 44 h, read-out: IC50.

Structures are written as SMILES. ≈ marks a conversion by molar mass, not a printed value. Where only a bound is given, the exact number is not on record here.

What is called IC50 is the midpoint of a concentration-inhibition curve.

With `C[C@@]1(CO)C[C@@H](O)C[C@@]2(C)[C@@H]3CC[C@](C)([C@@H](O)CO)C=C3CC[C@H]12` [KIRENOL], the IC50 entry is “Not Active” in assay [1] (hela), greater than 100 µg/mL in assay [2] (setting [4]) and greater than 100 µg/mL in assay [3] (setting [5]).

In the case of `CC1(C)[C@H](O)CC[C@@]2(C)[C@@H]3CC[C@](C)([C@@H](O)CO)C=C3CC[C@H]12` [DARUTIGENOL], the IC50 in assay [1] (setting [6]) is greater than 100 µg/mL; in assay [2] (b16), “Not Active”; in assay [3] (hsc-t6), “Not Active”.

Consider `C[C@@]12CCC[C@@](C)(C(=O)O)[C@H]1CC[C@@]13C[C@H](CC[C@H]12)[C@@](O)(CO)C3`, for which the IC50 in assay [1] (setting [6]), in assay [2] (setting [4]) and in assay [3] (setting [5]) was greater than 100 µg/mL throughout.

As for `CC(=O)OC[C@@]1(C(=O)O)CCC[C@@]2(C)[C@@H]3CC[C@H]4C[C@@]3(CC[C@H]12)C[C@H]4COC(=O)C(C)C`, the results for the IC50 in assay [1] (setting [6]), in assay [2] (setting [4]) and in assay [3] (setting [5]) were 24.6 µg/mL (≈ 54.8 µM), 22.8 µg/mL (≈ 50.8 µM) and 24.6 µg/mL (≈ 54.8 µM), respectively.

For `CC1(C)OC[C@@H]([C@]2(C)C=C3CC[C@@H]4C(C)(C)[C@H](O)CC[C@@]4(C)C3CC2)O1` (stereo partly drawn), the 50% inhibitory concentration (IC50) stood at 11.7 µg/mL (≈ 32.3 µM) in assay [1] (setting [6]), 7.8 µg/mL (≈ 21.5 µM) in assay [2] (setting [4]) and 12.6 µg/mL (≈ 34.8 µM) in assay [3] (setting [5]).

As to `CC(=O)O[C@H]1C(=O)[C@@]2(C)[C@H]([C@H](OC(=O)c3ccccc3)[C@]3(O)C[C@H](OC(=O)[C@H](O)[C@@H](NC(=O)c4ccccc4)c4ccccc4)C(C)=C1C3(C)C)[C@]1(OC(C)=O)CO[C@@H]1C[C@@H]2O` [PACLITAXEL], the half-inhibitory concentration (IC50) turned out to be 0.61 µg/mL (≈ 0.714 µM) in assay [1] (setting [6]), 0.63 µg/mL (≈ 0.738 µM) in assay [2] (setting [4]) and 0.75 µg/mL (≈ 0.878 µM) in assay [3] (setting [5]).
